Each block holds one compound with its values, some of them ahead of it.
Key:
[1] = molecular target: Histone deacetylase (HDAC1 and HDAC2) (Homo sapiens, UniProt Q13547+Q92769); test: Inhibition of HDAC1/2 in human HeLa cell nuclear extract using COLOR DE LYS as substrate pretreated for 5 mins followed by substrate addition measured after 30 mins by UV-absorption method; format: cell-based
K562 [2] = test: Induction of apoptosis in human K562 cells assessed as late apoptotic cells at 1 uM after 24 hrs by Annexin V-FITC/propidium iodide staining-based flow cytometry (reference value: 2.83%); format: functional
K562 [3] = test: Induction of apoptosis in human K562 cells after 24 hrs by Annexin V-FITC/propidium iodide staining-based flow cytometric method; format: functional, cell-based
K562 [4] = test: Induction of apoptosis in human K562 cells assessed as viable cells at 1 uM after 24 hrs by Annexin V-FITC/propidium iodide staining-based flow cytometry (reference value: 92.4%); format: functional
K562 [5] = test: Induction of apoptosis in human K562 cells assessed as necrotic cells at 1 uM after 24 hrs by Annexin V-FITC/propidium iodide staining-based flow cytometry (reference value: 0.035%); format: functional
K562 [6] = test: Induction of apoptosis in human K562 cells assessed as late apoptotic cells at 2 uM after 24 hrs by Annexin V-FITC/propidium iodide staining-based flow cytometry (reference value: 2.83%); format: functional
K562 [7] = test: Induction of apoptosis in human K562 cells assessed as early apoptotic cells at 1 uM after 24 hrs by Annexin V-FITC/propidium iodide staining-based flow cytometry (reference value: 4.78%); format: functional
K562 [8] = test: Induction of apoptosis in human K562 cells assessed as early apoptotic cells at 2 uM after 24 hrs by Annexin V-FITC/propidium iodide staining-based flow cytometry (reference value: 4.78%); format: functional
PC-3 = test: Antiproliferative activity against human PC3 cells after 48 hrs by MTT assay; format: functional, cell-based; settings: PC-3, 48 h
Summary of the method: (§1)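 Cells grown in RPMI1640 with 10% FBS at 37°C, 5% CO2. Seeded at 4000–5000 cells/well for 8 h, then exposed to a range of compound concentrations for 48 h. 0.5% MTT solution added for 4 h, formazan dissolved in DMSO, absorbance read at 570 nm. IC50 derived from inhibition ratios, given as mean ± standard deviation of two or three separate determinations.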

K562 [9] = test: Induction of apoptosis in human K562 cells assessed as necrotic cells at 2 uM after 24 hrs by Annexin V-FITC/propidium iodide staining-based flow cytometry (reference value: 0.035%); format: functional
K562 [10] = test: Induction of apoptosis in human K562 cells assessed as viable cells at 2 uM after 24 hrs by Annexin V-FITC/propidium iodide staining-based flow cytometry (reference value: 92.4%); format: functional
K562 [11] = test: Antiproliferative activity against human K562 cells after 48 hrs by MTT assay; format: functional, cell-based; settings: K562, 48 h
HEL = test: Antiproliferative activity against human HEL cells after 48 hrs by MTT assay; format: functional, cell-based
HeLa = test: Antiproliferative activity against human HeLa cells after 48 hrs by MTT assay; format: functional, cell-based; summary of the method: as §1
MOLT-4 = test: Antiproliferative activity against human MOLT4 cells after 48 hrs by MTT assay; format: functional, cell-based; settings: MOLT-4, 48 h

Structure (SMILES): O=C(NO)c1ccc(CNCc2ccc3ccccc3n2)cc1
- IC50 [1]: > 1000 nM

Structure (SMILES): O=C(NO)c1ccc(CNCc2ccc3cccc(Cl)c3n2)cc1
- IC50 [1]: > 1000 nM

Structure (SMILES): O=C(CCCCCCC(=O)Nc1ccccc1)NO [VORINOSTAT]
- Activity (K562 [2]): 2.99%
- Activity (K562 [3]): Dose-dependent effect
- Activity (K562 [4]): 90.8%
- Activity (K562 [5]): 0.06%
- Activity (K562 [6]): 4.04%
- Activity (K562 [7]): 6.1%
- Activity (K562 [8]): 6.97%
- IC50 (PC-3): 13900 nM
- Activity (K562 [9]): 0.05%
- Activity (K562 [10]): 88.9%

Structure (SMILES): O=C(NO)c1ccc(CN(Cc2ccccc2)Cc2ccc3ccccc3n2)cc1
- IC50 [1]: 836 nM

Structure (SMILES): O=C(/C=C/c1ccc(CNCc2ccc3cc(Cl)ccc3n2)cc1)NO
- IC50 (K562 [11]): 720 nM
- IC50 [1]: 305 nM
- IC50 (HEL): 220 nM
- IC50 (HeLa): 3030 nM
- IC50 (PC-3): 4350 nM
- IC50 (MOLT-4): 250 nM

Structure (SMILES): CCCCCCN(Cc1cccc(/C=C/C(=O)NO)c1)Cc1ccc2cc(Br)ccc2n1
- IC50 [1]: > 1000 nM

Structure (SMILES): COc1cccc2ccc(CNCc3ccc(/C=C/C(=O)NO)cc3)nc12
- IC50 (K562 [11]): 750 nM
- IC50 [1]: 206 nM
- IC50 (HEL): 220 nM
- IC50 (HeLa): 3330 nM
- IC50 (PC-3): 4600 nM
- IC50 (MOLT-4): 190 nM

Results, then the compound that gave them:

- IC50 [1]: > 1000 nM
Structure (SMILES): O=C(/C=C/c1ccc(CN(Cc2ccccc2)Cc2ccc3cc(Br)ccc3n2)cc1)NO

- IC50 [1]: > 1000 nM
Structure (SMILES): O=C(/C=C/c1ccc(CN(Cc2ccccc2)Cc2ccc3ccccc3n2)cc1)NO

- IC50 [1]: > 1000 nM
Structure (SMILES): O=C(/C=C/c1ccc(CC(=O)N(Cc2ccc3cc(Br)ccc3n2)c2ccccc2)cc1)NO

- IC50 [1]: > 1000 nM
Structure (SMILES): O=C(/C=C/c1cccc(CN(Cc2ccccc2)Cc2ccc3cc(Br)ccc3n2)c1)NO

- IC50 [1]: 744 nM
Structure (SMILES): COc1ccc(N(Cc2ccc3ccccc3n2)C(=O)c2ccc(/C=C/C(=O)NO)cc2)cc1

- IC50 [1]: > 1000 nM
Structure (SMILES): O=C(/C=C/c1ccc(C(=O)N(Cc2ccc3ccccc3n2)c2ccc(Br)cc2)cc1)NO

- IC50 [1]: > 1000 nM
Structure (SMILES): O=C(/C=C/c1ccc(CN(Cc2ccccc2)Cc2ccc3cc(Cl)ccc3n2)cc1)NO

Reference: ChEMBL document CHEMBL4033620, “Design, synthesis and biological evaluation of quinoline derivatives as HDAC class I inhibitors” (Eur J Med Chem, 2017)
